Legend:
[1] = Cytotoxicity against human HepG2 cells after 72 hrs by MTT assay; assay type: cell-based
Procedure, shortened: (§1)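 VERO (ATCC CCL-81) and HepG2 (ATCC HB-8065) cells were exposed for 24, 48 or 72 h to an […] dilution series from 400 to 1.56 μM. CC50 was taken from the concentration–response curve. Triplicates, with at least three independent cultures (n = 3).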

[2] = Cytotoxicity against African green monkey Vero cells after 72 hrs by MTT assay; assay type: cell-based; settings: chlorocebus sabaeus; procedure, shortened: as §1
Plasmodium falciparum [3] = assay: Antiplasmodial activity against chloroquine-resistant Plasmodium falciparum W2 infected in human erythrocytes; assay type: functional, organism-based
Procedure, shortened: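 P. falciparum W2 grown in fresh human O+ erythrocytes at 2% hematocrit in complete medium, 37 °C. Compounds tested over a 100–3.12 µM dilution series. IC50 estimated from the dose-response curve relative to drug-free control wells (100% parasite viability). Artemisinin run in parallel as control. Triplicates, at least three independent cultures (n = 3).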

[4] = Selectivity index, ratio of CC50 for human HepG2 cells to IC50 for chloroquine-resistant Plasmodium falciparum W2; assay type: toxicity; settings: read-out: Ratio CC50/IC50
Procedure, shortened: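 SI = HepG2 CC50 / W2 IC50. CC50 came from HepG2 growth inhibition over a 400–1.56 µM dilution series, read at 24, 48 and 72 h. IC50 came from the W2 erythrocyte assay (100–3.12 µM range). Triplicates, at least three independent cultures.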

Plasmodium falciparum [5] = assay: Antiplasmodial activity against Plasmodium falciparum assessed as potentiation of artemisinin-induced antimalarial activity by measuring dose reduction index relative to artemisinin alone; assay type: functional
Plasmodium falciparum [6] = assay: Antiplasmodial activity against Plasmodium falciparum assessed as combination index in presence of artemisinin; assay type: functional
Procedure, shortened: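 Chloroquine-resistant P. falciparum W2 was grown in fresh human O+ erythrocytes at 2% hematocrit in complete medium at 37 °C. Artemisinin was co-tested with the triterpene using the one-point Chou–Talalay method, at a minimum of one combination ratio. CI is the sum of the two FICs: ≤1 synergy, 1–2 additivity, >2 antagonism. Triplicates, n = 3 independent cultures.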

Structure (SMILES)	CC50 at 72 h [1] [µM]	CC50 at 72 h [2] [µM]	IC50 (Plasmodium falciparum [3]) [µM]	selectivity ratio [4]	Activity_index (Plasmodium falciparum [5])	CI (Plasmodium falciparum [6])
COC(=O)[C@]12CC[C@@H](C)[C@H](C)[C@H]1C1=CC[C@@H]3[C@@]4(C)CC[C@H](OC(=O)C(C)C)C(C)(C)[C@@H]4CC[C@@]3(C)[C@]1(C)CC2	> 400	> 400	> 100	–	–	–
C=C(C)[C@@H]1CC[C@]2(C(=O)O)CC[C@]3(C)[C@H](CC[C@@H]4[C@@]5(C)CC[C@H](O)C(C)(C)[C@@H]5CC[C@]43C)[C@@H]12 [BETULINIC ACID]	> 400	> 400	12.8	> 31.4	–	–
C=C(C)[C@@H]1CC[C@]2(C(=O)n3ccnc3)CC[C@]3(C)[C@H](CC[C@@H]4[C@@]5(C)CC[C@H](OC(=O)C(C)C)C(C)(C)[C@@H]5CC[C@]43C)[C@@H]12	> 400	> 400	29.6	> 13.5	–	–
C=C(C)[C@@H]1CC[C@]2(C(=O)OC)CC[C@]3(C)[C@H](CC[C@@H]4[C@@]5(C)CCC(=O)C(C)(C)[C@@H]5CC[C@]43C)[C@@H]12 [METHYL BETULONATE]	> 400	> 400	> 100	–	–	–
C=C(C)[C@@H]1CC[C@]2(C(=O)n3ccnc3)CC[C@]3(C)[C@H](CC[C@@H]4[C@@]5(C)CC[C@H](OC(C)=O)C(C)(C)[C@@H]5CC[C@]43C)[C@@H]12	> 400	> 400	8.9	> 44.9	–	–
C=C(C)[C@@H]1CC[C@]2(C(=O)O)CC[C@]3(C)[C@H](CC[C@@H]4[C@@]5(C)CC[C@H](OC(C)=O)C(C)(C)[C@@H]5CC[C@]43C)[C@@H]12	> 400	> 400	65.5	> 6.11	–	–
CC(=O)O[C@H]1CC[C@]2(C)[C@H]3CC=C4[C@@H]5[C@@H](C)[C@H](C)CC[C@]5(C(=O)n5ccnc5)CC[C@@]4(C)[C@]3(C)CC[C@H]2C1(C)C	> 400	> 400	50.6	> 7.9	–	–
COC(=O)[C@]12CC[C@@H](C)[C@H](C)[C@H]1C1=CC[C@@H]3[C@@]4(C)CC[C@H](OC(C)=O)C(C)(C)[C@@H]4CC[C@@]3(C)[C@]1(C)CC2	> 400	> 400	> 100	–	–	–
CC(C)C(=O)O[C@H]1CC[C@]2(C)[C@H]3CC=C4[C@@H]5[C@@H](C)[C@H](C)CC[C@]5(C(=O)O)CC[C@@]4(C)[C@]3(C)CC[C@H]2C1(C)C	> 400	> 400	> 100	–	–	–
C[C@H]1[C@H](C)CC[C@]2(C(=O)n3ccnc3)CC[C@]3(C)C(=CC[C@@H]4[C@@]5(C)CCC(=O)C(C)(C)[C@@H]5CC[C@]43C)[C@H]12	> 400	> 400	9.07	> 44.1	–	–
CCCC(=O)O[C@H]1CC[C@]2(C)[C@H]3CC=C4[C@@H]5[C@@H](C)[C@H](C)CC[C@]5(C(=O)OC)CC[C@@]4(C)[C@]3(C)CC[C@H]2C1(C)C	> 400	> 400	> 100	–	–	–
C[C@@H]1CC[C@H]2[C@@H](C)C(=O)O[C@@H]3O[C@@]4(C)CC[C@@H]1[C@]32OO4 [ARTEMISININ]	–	–	0.0163	–	–	–
C[C@H]1[C@H](C)CC[C@]2(C(=O)O)CC[C@]3(C)C(=CC[C@@H]4[C@@]5(C)CC[C@H](O)C(C)(C)[C@@H]5CC[C@]43C)[C@H]12 [URSOLIC ACID]	114	99.9	50.6	2.24	–	–
CCCC(=O)O[C@H]1CC[C@]2(C)[C@H]3CC=C4[C@@H]5[C@@H](C)[C@H](C)CC[C@]5(C(=O)n5ccnc5)CC[C@@]4(C)[C@]3(C)CC[C@H]2C1(C)C	> 400	> 400	10.4	> 38.5	–	–
C[C@H]1[C@H](C)CC[C@]2(C(=O)O)CC[C@]3(C)C(=CC[C@@H]4[C@@]5(C)CCC(=O)C(C)(C)[C@@H]5CC[C@]43C)[C@H]12 [URSONIC ACID]	> 400	> 400	24.3	> 16.5	–	–
CC(C)C(=O)O[C@H]1CC[C@]2(C)[C@H]3CC=C4[C@@H]5[C@@H](C)[C@H](C)CC[C@]5(C(=O)n5ccnc5)CC[C@@]4(C)[C@]3(C)CC[C@H]2C1(C)C	> 400	> 400	13.6	> 29.4	–	–
CC(=O)O[C@H]1CC[C@]2(C)[C@H]3CC=C4[C@@H]5[C@@H](C)[C@H](C)CC[C@]5(C(=O)O)CC[C@@]4(C)[C@]3(C)CC[C@H]2C1(C)C [O-ACETYLURSOLIC ACID]	> 400	> 400	9.08	> 44	–	–
C=C(C)[C@@H]1CC[C@]2(C(=O)n3ccnc3)CC[C@]3(C)[C@H](CC[C@@H]4[C@@]5(C)CC[C@H](OC(=O)CCC)C(C)(C)[C@@H]5CC[C@]43C)[C@@H]12	> 400	> 400	57.6	> 6.94	–	–
C=C(C)[C@@H]1CC[C@]2(C(=O)OC)CC[C@]3(C)[C@H](CC[C@@H]4[C@@]5(C)CC[C@H](OC(=O)CCC)C(C)(C)[C@@H]5CC[C@]43C)[C@@H]12	> 400	> 400	> 100	–	–	–
COC(=O)[C@]12CC[C@@H](C)[C@H](C)[C@H]1C1=CC[C@@H]3[C@@]4(C)CCC(=O)C(C)(C)[C@@H]4CC[C@@]3(C)[C@]1(C)CC2	> 400	> 400	> 100	–	–	–
CCCC(=O)O[C@H]1CC[C@]2(C)[C@H]3CC=C4[C@@H]5[C@@H](C)[C@H](C)CC[C@]5(C(=O)O)CC[C@@]4(C)[C@]3(C)CC[C@H]2C1(C)C	> 400	> 400	13.3	> 30	7	1.05
C=C(C)[C@@H]1CC[C@]2(C(=O)O)CC[C@]3(C)[C@H](CC[C@@H]4[C@@]5(C)CCC(=O)C(C)(C)[C@@H]5CC[C@]43C)[C@@H]12 [BETUNOLIC ACID]	150	> 400	7.87	19.1	–	–
C=C(C)[C@@H]1CC[C@]2(C(=O)O)CC[C@]3(C)[C@H](CC[C@@H]4[C@@]5(C)CC[C@H](OC(=O)C(C)C)C(C)(C)[C@@H]5CC[C@]43C)[C@@H]12	> 400	> 400	12.1	> 33	–	–
C=C(C)[C@@H]1CC[C@]2(C(=O)n3ccnc3)CC[C@]3(C)[C@H](CC[C@@H]4[C@@]5(C)CCC(=O)C(C)(C)[C@@H]5CC[C@]43C)[C@@H]12	> 400	> 400	5.2	> 76.8	–	–
C=C(C)[C@@H]1CC[C@]2(C(=O)OC)CC[C@]3(C)[C@H](CC[C@@H]4[C@@]5(C)CC[C@H](OC(C)=O)C(C)(C)[C@@H]5CC[C@]43C)[C@@H]12	> 400	> 400	> 100	–	–	–
C=C(C)[C@@H]1CC[C@]2(C(=O)OC)CC[C@]3(C)[C@H](CC[C@@H]4[C@@]5(C)CC[C@H](OC(=O)C(C)C)C(C)(C)[C@@H]5CC[C@]43C)[C@@H]12	> 400	> 400	> 100	–	–	–

From ChEMBL document CHEMBL4184121, “Semisynthesis, cytotoxicity, antimalarial evaluation and structure-activity relationship of two series of triterpene derivatives” (Bioorg Med Chem Lett, 2018)
